Assay results published in ChEMBL document CHEMBL4219194, “Diversity-oriented synthesis of pyrazoles derivatives from flavones and isoflavones leads to the discovery of promising reversal agents of fluconazole resistance in Candida albicans” (2018).
Values after ≈ are worked out from the molar mass of the structure shown.

Columns and labels:
Format in all cases: functional
[1] = system: Candida albicans; assay: Antifungal activity against Candida albicans SC5314 after 48 hrs by broth microdilution method; conditions: SC5314, 48 h
Method in brief: (§1)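 MIC80 read by broth microdilution, with fluconazole as the positive antifungal agent. Values are reported in µg/mL as means of three independent experiments. Strains: wild-type SC5314 and DSY654, which lacks the Cdr1 and Cdr2 efflux pumps.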

[2] = system: Candida albicans; assay: Antifungal activity against CDR1 and CDR2 efflux pump deficient Candida albicans DSY654 after 48 hrs by broth microdilution method; conditions: DSY654, 48 h; method in brief: as §1
[3] = system: Candida albicans; assay: Antifungal activity against fluconazole-resistant Candida albicans 28A after 48 hrs by broth microdilution method
Method in brief: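 Clinical fluconazole-resistant isolates tested in broth microdilution with the compound alone. The endpoint is MIC80, the lowest concentration giving 80% growth inhibition, in µg/mL.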

[4] = system: Candida albicans; assay: Synergistic antifungal activity against fluconazole-resistant Candida albicans 28A after 48 hrs in presence of fluconazole by broth microdilution checkerboard method
Method in brief: (§2)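 Checkerboard dose-response matrix on strain 28A with gradients of fluconazole and the test compound in RPMI 1640, read after 48 h at 35 °C. MIC80 is taken alone and in combination, and FICI is calculated. Synergy is FICI ≤0.5, indifference >0.5-4, and antagonism >4.0.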

[5] = system: Candida albicans; assay: Potentiation of fluconazole-induced antifungal activity against fluconazole-resistant Candida albicans 28A assessed as fluconazole MIC80 after 48 hrs by broth microdilution checkerboard method; method in brief: as §2
[6] = system: Candida albicans; assay: Potentiation of fluconazole-induced antifungal activity against fluconazole-resistant Candida albicans 28A after 48 hrs by broth microdilution checkerboard method; method in brief: as §2

SMILES	MIC80 [1] [µg/mL]	MIC80 [2] [µg/mL]	MIC80 [3] [µg/mL]	MIC80 [4] [µg/mL]	MIC80 [5] [µg/mL]	fractional inhibitory concentration index (FICI) [6]
COc1ccc(-c2cn[nH]c2-c2c(O)cc(O)cc2O)cc1	> 128	> 128	> 128	> 128	> 128	2
OCCn1cc(-c2ccc(O)cc2)c(-c2ccc(O)cc2O)n1	> 128	> 128	> 128	> 128	> 128	2
CCn1ncc(-c2ccc(O)cc2)c1-c1ccc(O)c(C2OC(CO)C(O)C(O)C2O)c1O (stereo not given)	> 128	> 128	> 128	> 128	> 128	2
COc1ccc(-c2cn[nH]c2-c2c(O)cc(OC)cc2OC)cc1	> 128	> 128	> 128	> 128	> 128	2
COc1ccc(-c2c[nH]nc2-c2ccc(O)cc2O)cc1	> 128	> 128	> 128	> 128	> 128	2
COc1ccc(-c2cnn(CCO)c2-c2ccc(O)cc2O)cc1	> 128	> 128	> 128	> 128	> 128	2
COc1ccc(-c2cc(-c3ccccc3)[nH]n2)c(O)c1OC	> 128	> 128	> 128	> 128	> 128	2
Oc1ccc(-c2cn[nH]c2-c2c(O)cc(O)cc2O)cc1	> 128	> 128	> 128	> 128	> 128	2
CCn1cc(-c2ccc(O)cc2)c(-c2ccc(O)c(C3OC(CO)C(O)C(O)C3O)c2O)n1 (stereo not given)	> 128	> 128	> 128	> 128	> 128	2
COc1cc(O)c(-c2cc(-c3ccccc3)[nH]n2)c(OC)c1OC	64 (≈ 196 µM)	2 (≈ 6.13 µM)	64 (≈ 196 µM)	16	2	0.266
COc1cc(O)c(-c2cc(-c3ccccc3)nn2-c2ccccc2)c(OC)c1	> 128	> 128	> 128	> 128	> 128	2
Oc1ccccc1C1=NCCNC(c2ccccc2)=C1	> 128	> 128	> 128	> 128	> 128	2
Oc1ccccc1-c1cc(-c2ccccc2)[nH]n1	16 (≈ 67.7 µM)	8 (≈ 33.9 µM)	64 (≈ 271 µM)	16	2	0.266
COc1ccc(C2=NCCNC(c3ccccc3)=C2)c(O)c1OC	> 128	> 128	> 128	> 128	> 128	2
COc1ccc(-n2nc(-c3ccccc3)cc2-c2c(O)cc(OC)c(OC)c2OC)cc1	> 128	4 (≈ 9.25 µM)	> 128	> 128	> 128	2
COc1ccc(-n2nc(-c3ccccc3)cc2-c2ccc(OC)c(OC)c2O)cc1	> 128	8 (≈ 19.9 µM)	> 128	> 128	> 128	2
COc1ccc(-c2cnn(-c3ccccc3)c2-c2ccc(O)cc2O)cc1	> 128	> 128	> 128	16	2	0.141
COc1ccc(-c2cnn(-c3ccccc3)c2-c2c(O)cc(OC)cc2OC)cc1	> 128	> 128	> 128	> 128	> 128	2
Oc1ccc(-c2cn[nH]c2-c2ccc(O)cc2O)cc1	> 128	> 128	> 128	> 128	> 128	2
OCCn1ncc(-c2ccc(O)cc2)c1-c1ccc(O)c(C2OC(CO)C(O)C(O)C2O)c1O (stereo not given)	> 128	> 128	> 128	> 128	> 128	2

SMILES	MIC80 [1] [µg/mL]	MIC80 [2] [µg/mL]	MIC80 [3] [µg/mL]	MIC80 [4] [µg/mL]	MIC80 [5] [µg/mL]	fractional inhibitory concentration index (FICI) [6]
COc1ccc(-c2cc(-c3c(O)cc(OC)cc3OC)[nH]n2)cc1	> 128	> 128	> 128	> 128	> 128	2
COc1ccc(-c2cc(-c3ccccc3)nn2CCO)c(O)c1OC	> 128	> 128	> 128	> 128	> 128	2
Oc1ccc(-c2cnn(-c3ccccc3)c2-c2ccc(O)cc2O)cc1	> 128	> 128	> 128	> 128	> 128	2
COc1cc(O)c(-c2cc(-c3ccccc3)n(-c3ccccc3)n2)c(OC)c1OC	> 128	> 128	> 128	> 128	> 128	2
OCCn1ncc(-c2ccc(O)cc2)c1-c1ccc(O)cc1O	> 128	> 128	> 128	> 128	> 128	2
OCCn1nc(-c2ccccc2)cc1-c1ccccc1O	> 128	8 (≈ 28.5 µM)	> 128	> 128	> 128	2
COc1cc(O)c(C2=NCCNC(c3ccccc3)=C2)c(OC)c1	128 (≈ 395 µM)	8 (≈ 24.7 µM)	128 (≈ 395 µM)	32	2	0.266
CCn1ncc(-c2ccc(OC)cc2)c1-c1ccc(O)cc1O	> 128	> 128	> 128	32	2	0.266
COc1ccc(-c2cn(CCO)nc2-c2ccc(O)cc2O)cc1	> 128	> 128	> 128	> 128	> 128	2
OCC1OC(c2c(O)ccc(-c3n[nH]cc3-c3ccc(O)cc3)c2O)C(O)C(O)C1O (stereo not given)	> 128	16 (≈ 37.2 µM)	> 128	> 128	> 128	2
COc1cc(O)c(-c2cc(-c3ccccc3)nn2-c2ccccc2)c(OC)c1OC	> 128	> 128	> 128	> 128	> 128	2
Oc1ccc(-c2cc(-c3c(O)cc(O)cc3O)[nH]n2)cc1	> 128	> 128	> 128	1	0.5	0.012
OCCn1cc(-c2ccc(O)cc2)c(-c2ccc(O)c(C3OC(CO)C(O)C(O)C3O)c2O)n1 (stereo not given)	> 128	> 128	> 128	> 128	> 128	2
CCn1cc(-c2ccc(OC)cc2)c(-c2ccc(O)cc2O)n1	> 128	> 128	> 128	> 128	> 128	2
COc1cc(O)c(-c2cc(-c3ccccc3)n(CCO)n2)c(OC)c1	> 128	4 (≈ 11.8 µM)	> 128	32	2	0.266
Oc1ccc(-c2cc(-c3ccccc3)n[nH]2)c(O)c1O	8 (≈ 29.8 µM)	8 (≈ 29.8 µM)	> 128	> 128	> 128	2
Oc1cc(O)c(-c2cc(-c3ccccc3)n[nH]2)c(O)c1	> 128	> 128	> 128	8	2	0.078
COc1ccc(-c2cn(-c3ccccc3)nc2-c2c(O)cc(OC)cc2OC)cc1	> 128	> 128	> 128	> 128	> 128	2
COc1ccc(-n2nc(-c3c(O)cc(OC)c(OC)c3OC)cc2-c2ccccc2)cc1	> 128	> 128	> 128	> 128	> 128	2
COc1ccc(C2=CC(c3c(O)cc(OC)cc3OC)=NCCN2)cc1	> 128	16 (≈ 45.1 µM)	> 128	> 128	> 128	2
